Measurements from ChEMBL document CHEMBL1944511, “Bakuchiol derivatives as novel and potent cytotoxic agents: a report” (Eur J Med Chem, 2012).

Tests used:
HCT-15 [1] = experiment: Growth inhibition of human HCT15 cells at 20 uM after 48 hrs by sulpharhodamine B assay; format: functional; settings: HCT-15, 48 h, read-out: GI
Outline: (§1)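 This is the SRB protein-stain assay on adherent cells in RPMI-1640/MEM with 10% FCS. Each compound in DMSO (vehicle <0.2%) was applied at a single fixed concentration for 48 h. Cells were fixed with TCA and stained with SRB, and the dye was solubilised in Tris and read at 570/620 nm. Percent growth inhibition is relative to vehicle-treated controls, reported as mean ± SD of three experiments run in triplicate.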

THP-1 [2] = experiment: Growth inhibition of human THP1 cells at 10 uM after 48 hrs by sulpharhodamine B assay; format: functional; settings: THP-1, 48 h, read-out: GI
Outline: (§2)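 Cells grown in RPMI-1640/MEM with 10% FCS, penicillin/streptomycin, 37 °C, 5% CO2. Seeded in 96-well plates, allowed to adhere overnight, then exposed 48 h to analogs in DMSO (vehicle <0.2% in controls). TCA-fixed, stained with 0.4% SRB in 1% acetic acid, dye solubilized in 10 mM Tris base, OD 570 nm (ref 620 nm). Mean ± SD of three experiments run in triplicate.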

IMR-32 [3] = experiment: Growth inhibition of human IMR32 cells at 10 uM after 48 hrs by sulpharhodamine B assay; format: functional; settings: IMR-32, 48 h, read-out: GI; outline: as §1
IMR-32 [4] = experiment: Growth inhibition of human IMR32 cells at 50 uM after 48 hrs by sulpharhodamine B assay; format: functional; settings: IMR-32, 48 h, read-out: GI; outline: as §1
IMR-32 [5] = experiment: Growth inhibition of human IMR32 cells at 20 uM after 48 hrs by sulpharhodamine B assay; format: functional; settings: IMR-32, 48 h, read-out: GI; outline: as §1
THP-1 [6] = experiment: Growth inhibition of human THP1 cells at 30 uM after 48 hrs by sulpharhodamine B assay; format: functional; settings: THP-1, 48 h, read-out: GI; outline: as §2
HL-60 [7] = experiment: Induction of apoptosis in human HL60 cells assessed as loss of mitochondrial membrane potential at 10 uM after 24 hrs by rodamine-123 staining-based flow cytometric analysis (reference value: 6%); format: functional
HEp-2 [8] = experiment: Growth inhibition of human Hep2 cells at 5 uM after 48 hrs by sulpharhodamine B assay; format: functional; settings: HEp-2, 48 h, read-out: GI; outline: as §1
HL-60 [9] = experiment: Cytotoxicity against human HL60 cells after 48 hrs by sulpharhodamine B assay; format: functional, cell-based; settings: HL-60, 48 h, in the assay text read “MTT assay” for “sulpharhodamine B assay”
HL-60 [10] = experiment: Induction of apoptosis in human HL60 cells assessed as loss of mitochondrial membrane potential at 30 uM after 24 hrs by rodamine-123 staining-based flow cytometric analysis; format: functional
A549 [11] = experiment: Growth inhibition of human A549 cells at 50 uM after 48 hrs by sulpharhodamine B assay; format: functional; settings: A549, 48 h, read-out: GI; outline: as §1
DU-145 = experiment: Growth inhibition of human DU145 cells at 10 uM after 48 hrs by sulpharhodamine B assay; format: functional; settings: DU-145, 48 h, read-out: GI; outline: as §1
MCF7 [12] = experiment: Growth inhibition of human MCF7 cells at 10 uM after 48 hrs by sulpharhodamine B assay; format: functional; settings: MCF7, 48 h, read-out: GI; outline: as §1
HL-60 [13] = experiment: Cytotoxicity against human HL60 cells after 48 hrs by MTT assay; format: functional, cell-based; settings: for IC50: HL-60, 48 h
Outline: (§3)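 Exponentially growing HL-60 cells (1.5×10^4 per well) in 96-well plates were exposed to a range of compound concentrations in DMSO, with vehicle-only controls. MTT (2.5 mg/mL stock) was added for 3–4 h at 37 °C, and formazan was dissolved in DMSO and read at OD 570/620 nm. […] Data are mean ± SD of n = 6 wells from two experiments.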

A549 [14] = experiment: Growth inhibition of human A549 cells at 30 uM after 48 hrs by sulpharhodamine B assay; format: functional; settings: A549, 48 h, read-out: GI; outline: as §1
HL-60 [15] = experiment: Cytotoxicity against human HL60 cells after 24 hrs by MTT assay; format: functional, cell-based; settings: for IC50: HL-60, 24 h; outline: as §3
A549 [16] = experiment: Cytotoxicity against human A549 cells after 48 hrs by sulpharhodamine B assay; format: functional, cell-based; settings: A549, 48 h
Outline: (§4)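 Cells were grown in RPMI-1640/MEM with 10% FCS and penicillin/streptomycin at 37 °C under 5% CO2, then seeded and left to adhere overnight. Analogs in DMSO (vehicle <0.2%) were added at several concentrations for 48 h. Cells were fixed with cold 50% TCA, stained with 0.4% SRB in 1% acetic acid, solubilised in 10 mM Tris, and read at OD 570/620 nm. IC50 came from non-linear regression.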

HEp-2 [17] = experiment: Growth inhibition of human Hep2 cells at 20 uM after 48 hrs by sulpharhodamine B assay; format: functional; settings: HEp-2, 48 h, read-out: GI; outline: as §1
SF-295 = experiment: Cytotoxicity against human SF295 cells after 48 hrs by sulpharhodamine B assay; format: functional, cell-based; settings: SF-295, 48 h; outline: as §4
PC-3 [18] = experiment: Growth inhibition of human PC3 cells at 10 uM after 48 hrs by sulpharhodamine B assay; format: functional; settings: PC-3, 48 h, read-out: GI; outline: as §1
IMR-32 [19] = experiment: Growth inhibition of human IMR32 cells at 5 uM after 48 hrs by sulpharhodamine B assay; format: functional; settings: IMR-32, 48 h, read-out: GI; outline: as §1
HL-60 [20] = experiment: Induction of apoptosis in human HL60 cells assessed as loss of mitochondrial membrane potential at 20 uM after 24 hrs by rodamine-123 staining-based flow cytometric analysis (reference value: 6%); format: functional
HEp-2 [21] = experiment: Cytotoxicity against human Hep2 cells after 48 hrs by sulpharhodamine B assay; format: functional, cell-based; settings: HEp-2, 48 h; outline: as §4
MCF7 [22] = experiment: Cytotoxicity against human MCF7 cells after 48 hrs by sulpharhodamine B assay; format: functional, cell-based; settings: MCF7, 48 h; outline: as §4
HCT-15 [23] = experiment: Cytotoxicity against human HCT15 cells after 48 hrs by sulpharhodamine B assay; format: functional, cell-based; settings: HCT-15, 48 h; outline: as §4
HL-60 [24] = experiment: Induction of apoptosis in human HL60 cells assessed as loss of mitochondrial membrane potential after 24 hrs by rodamine-123 staining-based flow cytometric analysis; format: functional, cell-based
IMR-32 [25] = experiment: Growth inhibition of human IMR32 cells at 30 uM after 48 hrs by sulpharhodamine B assay; format: functional; settings: IMR-32, 48 h, read-out: GI; outline: as §1
MCF7 [26] = experiment: Growth inhibition of human MCF7 cells at 30 uM after 48 hrs by sulpharhodamine B assay; format: functional; settings: MCF7, 48 h, read-out: GI; outline: as §1
HL-60 [27] = experiment: Induction of apoptosis in human HL60 cells assessed as increase in […] sub-G0 fraction at 5 uM by propidium iodide staining-based flow cytometric analysis (reference value: 6%); format: functional
HEp-2 [28] = experiment: Growth inhibition of human Hep2 cells at 50 uM after 48 hrs by sulpharhodamine B assay; format: functional; settings: HEp-2, 48 h, read-out: GI; outline: as §1
HEp-2 [29] = experiment: Growth inhibition of human Hep2 cells at 10 uM after 48 hrs by sulpharhodamine B assay; format: functional; settings: HEp-2, 48 h, read-out: GI; outline: as §1
OVCAR-5 = experiment: Growth inhibition of human OVCAR5 cells at 30 uM after 48 hrs by sulpharhodamine B assay; format: functional; settings: OVCAR-5, 48 h, read-out: GI; outline: as §1
HL-60 [30] = experiment: Induction of apoptosis in human HL60 cells assessed as increase in […] sub-G0 fraction at 10 uM by propidium iodide staining-based flow cytometric analysis (reference value: 6%); format: functional
PC-3 [31] = experiment: Growth inhibition of human PC3 cells at 5 uM after 48 hrs by sulpharhodamine B assay; format: functional; settings: PC-3, 48 h, read-out: GI; outline: as §2
A549 [32] = experiment: Growth inhibition of human A549 cells at 20 uM after 48 hrs by sulpharhodamine B assay; format: functional; settings: A549, 48 h, read-out: GI; outline: as §1
A549 [33] = experiment: Growth inhibition of human A549 cells at 5 uM after 48 hrs by sulpharhodamine B assay; format: functional; settings: A549, 48 h, read-out: GI; outline: as §1

SMILES	inhibition of growth at 20 µM (HCT-15 [1]) [%]	inhibition of growth at 10 µM (THP-1 [2]) [%]	inhibition of growth at 10 µM (IMR-32 [3]) [%]	inhibition of growth at 50 µM (IMR-32 [4]) [%]	inhibition of growth at 20 µM (IMR-32 [5]) [%]	inhibition of growth at 30 µM (THP-1 [6]) [%]	Activity (HL-60 [7]) [%]	inhibition of growth at 5 µM (HEp-2 [8]) [%]	IC50 (HL-60 [9]) [µM]	Activity (HL-60 [10]) [%]	inhibition of growth at 50 µM (A549 [11]) [%]	inhibition of growth at 10 µM (DU-145) [%]	inhibition of growth at 10 µM (MCF7 [12]) [%]	Activity (HL-60 [13])	IC50 (HL-60 [13]) [µM]	inhibition of growth at 30 µM (A549 [14]) [%]	Activity (HL-60 [15])	IC50 (HL-60 [15]) [µM]	IC50 (A549 [16]) [µM]	inhibition of growth at 20 µM (HEp-2 [17]) [%]	further results
CC1C(C(C)(C)O)CCC1(C)/C=C/c1ccc(O)cc1 (stereo unspecified)	63	65	50	85	62	68	31.7	17	1.8	54	76	50	32	Dose-dependent effect	1.8	61	Dose-dependent effect	18	17	50	IC50 (SF-295): 23 µM; inhibition of growth at 10 µM (PC-3 [18]): 35%; inhibition of growth at 5 µM (IMR-32 [19]): 46%; Activity (HL-60 [20]): 49.1%; IC50 (HEp-2 [21]): 19 µM; IC50 (MCF7 [22]): 22 µM; IC50 (HCT-15 [23]): 13 µM; Activity (HL-60 [24]): Dose-dependent effect; inhibition of growth at 30 µM (IMR-32 [25]): 57%; inhibition of growth at 30 µM (MCF7 [26]): 58%; Activity (HL-60 [27]): 12%; inhibition of growth at 50 µM (HEp-2 [28]): 65%; inhibition of growth at 10 µM (HEp-2 [29]): 34%; inhibition of growth at 30 µM (OVCAR-5): 55%; Activity (HL-60 [30]): 34%; inhibition of growth at 5 µM (PC-3 [31]): 24%; inhibition of growth at 20 µM (A549 [32]): 53%; inhibition of growth at 5 µM (A549 [33]): 32%
COc1ccc(/C=C/[C@](C)(/C=C/c2ccc(O)cc2)CCC=C(C)C)cc1	61	62	32	69	40	60	46.4	23	2	55.4	70	57	37	Dose-dependent effect	2	55	Dose-dependent effect	16	12	58	IC50 (SF-295): 22 µM; inhibition of growth at 10 µM (PC-3 [18]): 41%; inhibition of growth at 5 µM (IMR-32 [19]): 13%; Activity (HL-60 [20]): 51.4%; IC50 (HEp-2 [21]): 14 µM; IC50 (MCF7 [22]): 23 µM; IC50 (HCT-15 [23]): 13 µM; Activity (HL-60 [24]): Dose-dependent effect; inhibition of growth at 30 µM (IMR-32 [25]): 51%; inhibition of growth at 30 µM (MCF7 [26]): 52%; Activity (HL-60 [27]): 8%; inhibition of growth at 50 µM (HEp-2 [28]): 62%; inhibition of growth at 10 µM (HEp-2 [29]): 46%; inhibition of growth at 30 µM (OVCAR-5): 50%; Activity (HL-60 [30]): 41%; inhibition of growth at 5 µM (PC-3 [31]): 23%; inhibition of growth at 20 µM (A549 [32]): 69%; inhibition of growth at 5 µM (A549 [33]): 24%
